SMILES strings stand for the structures. Residues, ends and D or L forms follow the SMILES beside them.

This passage reports IC50 and Ki results from ChEMBL document CHEMBL1124977, “Synthesis of acyclic and dehydroaspartic acid analogues of Ac-Asp-Glu-OH and their inhibition of rat brain N-acetylated alpha-linked acidic dipeptidase (NAALA dipeptidase)” (J Med Chem, 1990).

Assay [1] deals with T1, Glutamate carboxypeptidase 2 (Rattus norvegicus, UniProt P70627). Put plainly: Concentration required for 50%inhibition of Ac-Asp-[3,4-3H]-Glu-OH hydrolysis against rat forebrain N-acetylated-alpha-linked acidic dipeptidase. In short, it runs like this:
(§1)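 Enzyme source: "buffy coat" synaptic membranes from Sprague-Dawley rat (45–90 days) forebrain, washed in 0.1 M Hepes pH 7.4 and stored frozen. Inhibitor was tested at about 2- and 4-fold above and below the estimated IC50. Mean of three experiments ± SEM.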

For assay [2], the target named is T1, Glutamate carboxypeptidase 2. Put plainly: Tested for Ac-Asp-[3,4-3H]-Glu-OH hydrolysis inhibitory activity against rat forebrain N-acetylated-alpha-linked acidic dipeptidase. In short, it runs like this: (§2)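 Ki used the same rat forebrain membrane assay (Hepes pH 7.4, NaCl, CoCl₂, radiometric ³H-Glu read-out). Substrate was 0.25, 0.5, 1.0, 2.0 and 5.0 μM. Inhibitor was tested at 0, IC50, and 2- and 4-fold above and below IC50. Lineweaver–Burk slopes were replotted against [inhibitor]. Ki equals the slope at 0 μM inhibitor divided by the replot slope. Ki was determined only when IC50 <100 μM.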

For assay [3] the target is unchanged. Put plainly: Concentration required for 50%inhibition of Ac-Asp-[3,4-3H]-Glu-OH hydrolysis against rat forebrain N-Acetylated alpha-linked Dipeptidase (NAALA Dipeptidase). The procedure, abridged:
as §1

For assay [4] the target is unchanged. Put plainly: Tested for Ac-Asp-[3,4-3H]-Glu-OH hydrolysis inhibitory activity against rat forebrain N-Acetylated alpha-linked Dipeptidase (NAALA Dipeptidase). The procedure, abridged: as §2

T1 sequence (P70627 whole entry): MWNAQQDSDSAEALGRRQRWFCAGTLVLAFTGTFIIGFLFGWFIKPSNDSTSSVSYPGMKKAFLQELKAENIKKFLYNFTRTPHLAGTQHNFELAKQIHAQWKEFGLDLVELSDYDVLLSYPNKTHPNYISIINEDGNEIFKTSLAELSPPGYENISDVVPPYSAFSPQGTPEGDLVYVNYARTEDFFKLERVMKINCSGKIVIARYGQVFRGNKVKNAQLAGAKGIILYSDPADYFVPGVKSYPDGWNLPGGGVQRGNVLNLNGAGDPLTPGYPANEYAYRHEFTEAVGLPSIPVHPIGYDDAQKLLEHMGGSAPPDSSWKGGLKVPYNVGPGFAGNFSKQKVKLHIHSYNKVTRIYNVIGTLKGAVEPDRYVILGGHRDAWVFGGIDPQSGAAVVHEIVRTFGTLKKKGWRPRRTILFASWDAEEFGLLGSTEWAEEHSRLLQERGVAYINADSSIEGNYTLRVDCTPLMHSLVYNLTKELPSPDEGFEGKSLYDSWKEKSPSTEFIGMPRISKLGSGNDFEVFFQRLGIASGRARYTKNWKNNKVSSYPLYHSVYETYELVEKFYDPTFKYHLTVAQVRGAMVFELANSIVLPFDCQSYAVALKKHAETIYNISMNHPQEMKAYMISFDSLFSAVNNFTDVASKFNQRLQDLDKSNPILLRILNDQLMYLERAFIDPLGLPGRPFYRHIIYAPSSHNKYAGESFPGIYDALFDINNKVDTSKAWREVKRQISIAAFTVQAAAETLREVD

As to `CC(=O)N[C@@H](CCC(=O)O)C(=O)N[C@@H](CC(=O)O)C(=O)O` (Ac-Glu-Asp-OH), the IC50 (usually the concentration that gives 50% inhibition) in assay [1] was 193 µM. In assay [1], `O=C(O)CCC(=O)N[C@@H](CCC(=O)O)C(=O)O` had an IC50 of 2.5 µM. Moreover, the Ki (commonly the dissociation constant of the complex between target and ligand, obtained from inhibition or displacement) in assay [2] was determined as 0.9 µM.

On to `CC(=O)N[C@@H](CCC(=O)O)C(=O)N[C@@H](CCC(=O)O)C(=O)O` (Ac-Glu-Glu-OH), for which it took 9 µM to reach half-maximal inhibition in assay [3] (IC50). Also, the inhibitory constant (Ki) in assay [4] was 3.5 µM. On to `O=C(O)/C=C\C(=O)N[C@@H](CCC(=O)O)C(=O)O`, for which the IC50 in assay [1] came out at 83 µM. For the same compound, in assay [2], the affinity, expressed as Ki, was 41 µM. The corresponding values for `CC(=O)N[C@@H](CC(=O)O)CC(=O)N[C@@H](CCC(=O)O)C(=O)O` are 8 µM and 3.2 µM. In assay [3], `CC(=O)N[C@H](CC(=O)O)C(=O)N[C@@H](CCC(=O)O)C(=O)O` came in with an IC50 of 15 µM. The same compound showed an inhibition constant (Ki) in assay [2] of 8.5 µM. In turn, `O=C(O)/C=C/C(=O)N[C@@H](CCC(=O)O)C(=O)O` registered an IC50 in assay [1] of 0.8 µM. In assay [2], this compound gave an inhibitory constant (Ki) of 0.4 µM. In the case of `CC(=O)N[C@@H](CC(=O)O)C(=O)N[C@@H](CC(=O)O)C(=O)O` (Ac-Asp-Asp-OH), in assay [1], 250 µM corresponded to half-maximal inhibition (IC50). On to `CC(=O)N[C@@H](CC(=O)O)C(=O)N[C@@H](CCC(=O)O)CC(=O)O`, for which half-maximal inhibition in assay [1] (IC50) was put at 200 µM.
